According to article PMC7992179 (ACS Omega, 2021):

Columns and labels:
[1] = test system: motor coordination on rotating rod; experiment: Neurotoxicity / minimal motor impairment, rotating rod; assay type: in vivo; conditions: rod observed 5 min, mean ± SEM, 10 mice
In short: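 White albino mice of either sex, 8–10 weeks, 25–35 g, were trained on a rotating rod (2.5 cm diameter, 25 cm high). After i.p. dosing (10, 30 or 50 mg/kg), motor coordination was scored over 5 min at 30 min and 4 h. Neurotoxicity meant failure to stay on the rod for 1 min. 10 mice per group; mean ± SEM.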

[2] = test system: PTZ-induced convulsions; experiment: PTZ-induced convulsions in mice; assay type: in vivo; conditions: for average duration of seizure / latency time / seizure score / mortality: 5 mg/kg i.p., PTZ 70 mg/kg i.p., n = 10; for average duration of seizure / latency time / seizure score: mean ± SEM
In short: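 Overnight-fasted albino mice (n = 10 per group) received test compound at 5 mg/kg i.p., suspended in carboxymethylcellulose and sonicated. Controls were vehicle, PTZ alone and lamotrigine (dose-finding at 1–5 mg/kg). Clonic seizures were induced with PTZ 70 mg/kg i.p. Recorded: latency, convulsion duration, number of convulsions, protection, and a 0–6 seizure score (6 = death). Mean ± SEM; one-way ANOVA with Dunnett's test versus the PTZ group.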

[3] = test system: MCF-7 cell line; experiment: MTT cytotoxicity assay in MCF-7 cells; assay type: cell-based, human; conditions: 48 h, MTT; for IC50 ± SD: MCF-7, 1–30 μM; for % inhibition/stimulation: conc. 30 μM
In short: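 MCF-7 cells grown in Eagle's MEM with 10% FBS, 1% penicillin/streptomycin, 0.1 mM non-essential amino acids, 10 μg/mL insulin and 1 mM sodium pyruvate at 37 °C, 5% CO2. Trypsin/EDTA-harvested cells were seeded at 6 × 10^4 cells/mL and incubated overnight. Test compound (1–30 μM, or a fixed 30 μM screen against doxorubicin) was applied for 48 h. MTT 0.5 mg/mL for 4 h, DMSO, A570; % inhibition and IC50.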

| Substance | time on Rod ([1]; dose 10 mg/kg i.p.) [s] | time on Rod ([1]; dose 30 mg/kg i.p.) [s] | time on Rod ([1]; dose 50 mg/kg i.p.) [s] | average duration of seizure [2] [s] | latency time [2] [s] | seizure score [2] [counts] | mortality [2] [counts] | enhancement of latency time of PTZ-induced seizures compared with the standard LTG drug ([2]; 5 mg/kg, vs LTG) [%] | IC50 ± SD [3] | % inhibition/stimulation [3] [%] | protection against PTZ-induced convulsions ([2]; dose of 5 mg/kg) [%] |
| --- | --- | --- | --- | --- | --- | --- | --- | --- | --- | --- | --- |
| (1E,2Z)-N-[6-(2,3-Dichlorophenyl)-5-{(E)-[(2E)-3-phenylprop-2-en-1-ylidene]amino}-1,2,4-triazin-3-yl]prop-2-en-1-imine Dibutyl Tin Dichloride Coordinate Complex of L1 [7a] | 155.0 ± 97.5 | 130.6 ± 92.4 | 100.4 ± 87.7 | 110 ± 14.1 | 220.0 ± 72.7 | 12.0 ± 1.2 | 0.0 | 4 | inactive | 0.00 | – |
| (1E,2Z)-N-[6-(2,3-Dichlorophenyl)-5-{(E)-[(2E)-3-phenylprop-2-en-1-ylidene]amino}-1,2,4-triazin-3-yl]prop-2-en-1-imine Silver Nitrate Coordinate Complex [6a] | 141.7 ± 102.5 | 120.0 ± 98.7 | 75.8 ± 20.3 | 105 ± 7.1 | 180.0 ± 75.9 | 11.0 ± 2.3 | 1 | – | inactive | 0.00 | 90 |
| (1E,2Z)-N-[6-(2,3-Dichlorophenyl)-5-{(E)-[(2E)-3-phenylprop-2-en-1-ylidene]amino}-1,2,4-triazin-3-yl]prop-2-en-1-imine Zinc Chloride Coordinate Complex [4a] | 66.7 ± 15.1 | 45.4 ± 10.3 | 30.6 ± 4.2 | 86.5 ± 5.0 | 145.0 ± 23.4 | 15.0 ± 4.9 | 0.0 | – | inactive | 0.00 | – |
